Reference: article PMC6217654 (ACS Omega, 2018)
Peptide text beside a SMILES is read from it.

Columns and labels:
[1] = test system: reserpine-induced hypothermia mice; assay: Antagonistic effect on reserpine-induced hypothermia in mice; type: in vivo; details: p.o.; for CNS effect (reserpine-induced hypothermia), in words, SAR comparison: mice, data not shown or compared with 64
Summary of the method: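 Male ddY mice (bought at 6 weeks, 1-week quarantine, ~25 °C). Reserpine 3 mg/kg s.c.; mice with rectal temperature ≤30 °C about 18 h later were used. Test compound in saline p.o. at 5 μmol/kg, TRH at 50 μmol/kg, saline controls. Rectal temperature by thermistor before and up to 7 h post-dose. Trapezoidal AUC0–7h, with saline AUC subtracted. Mean ± SD, ≥3 animals.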

[2] = PK of TRH mimetics in rat, cassette dosing i.v. and p.o.; type: in vivo; details: for MRT / Vd / clearance / half-life: male, Sprague-Dawley, plasma, iv, 1 umol/kg; for BA: oral 2 μmol/kg vs i.v. 1 μmol/kg
Summary of the method: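 Cassette dosing in rats (n = 2, 302–364 g). p.o.: 2 μmol/5 mL/kg in DMSO/0.5% methylcellulose 1/4. i.v.: 1 μmol/1 mL/kg in DMSO/propylene glycol 1/1. Heparinized jugular blood; plasma precipitated with methanol/acetonitrile 1/1; LC/MS/MS, ESI positive. t1/2 from terminal phase; MRT by linear trapezoid with monoexponential extrapolation; BA = dose-normalized po/iv AUC ratio. Mean of two animals.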

Free fraction ratio = type: in vitro ADME, rat; details: in vitro
[3] = test system: rats with Ara-C-induced cerebellar damage; assay: Ara-C-induced cerebellar ataxia in rats, open field fall index; type: in vivo, rat
[4] = PK of TRH and 79 after oral administration to fasted conscious rats; type: in vivo, rat; details: male, Wistar, rat, plasma, po, 40 mg/kg
Summary of the method: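 Male Wistar rats (10–11 weeks, 230–274 g, n ≥ 4), fasted from the evening before dosing to the 12 h sample. Jugular cannula placed under isoflurane 2–3 days before. Single p.o. dose of 40 mg/4 mL/kg in saline. Heparinized blood (~0.3 mL) drawn via cannula; plasma deproteinized with methanol; HPLC with UV absorbance detection. Cmax, Tmax, AUC0–8h given as mean ± SD.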

human TRH-R = details: read-out: Ki for human TRH-R; in vitro binding, reported previously; cited from earlier work
[5] = cited from earlier work

| SMILES | CNS effect (reserpine-induced hypothermia), in words, SAR comparison [1] | MRT [2] | Vd [2] | clearance [2] | half-life [2] | other results |
| --- | --- | --- | --- | --- | --- | --- |
| NC(=O)[C@@H]1CCCN1C(=O)[C@H](Cc1cncs1)NC(=O)[C@@H]1CCC(=O)N1 [Compound 56, L-Pyroglutamyl-[3-(thiazol-5-yl)-L-alanyl]-L-prolinamide] | less than that of 64 | – | – | – | – | – |
| NC(=O)[C@@H]1CSCN1C(=O)[C@H](Cc1cscn1)NC(=O)[C@@H]1CCC(=O)N1 [Compound 57, 3-{N-L-Pyroglutamyl-[3-(thiazol-4-yl)-L-alanyl]}-(4R)-4-thiazolidinecarboxamide] (HELM PEPTIDE1{[Glp].[O=C([C@H](Cc1cscn1)N[*:1])[*:2]].[O=C([C@@H]1CSCN1[*:1])[*:2]].[am]}$$$$V2.0) | less than that of 64 | – | – | – | – | – |
| NC(=O)[C@@H]1CCCN1C(=O)[C@H](Cc1cscn1)NC(=O)[C@@H]1COC(=O)N1 [Compound 58, {[(4S)-(2-Oxooxazolidine-4-yl)carbonyl]-3-(thiazol-4-yl)-L-alanyl}-L-prolinamide] | maintained | – | – | – | – | – |
| C[C@H]1OC(=O)N(C)[C@@H]1C(=O)N[C@@H](Cc1cscn1)C(=O)N1CCC[C@H]1C(N)=O [Compound 60, {[(4S,5R)-3,5-Dimethyl-2-oxooxazolidine-4-carbonyl]-3-(thiazol-4-yl)-L-alanyl}-L-prolinamide] | decreased the CNS effects | – | – | – | – | – |
| C[C@H]1OC(=O)N(Cc2ccccc2)[C@@H]1C(=O)N[C@@H](Cc1cscn1)C(=O)N1CCC[C@H]1C(N)=O [Compound 61, {[(4S,5R)-3-Benzyl-5-Methyl-2-oxooxazolidine-4-carbonyl]-3-(thiazol-4-yl)-L-alanyl}-L-prolinamide] | decreased the CNS effects | – | – | – | – | – |
| C[C@H]1OC(=O)N[C@@H]1C(=O)N[C@@H](Cc1cncs1)C(=O)N1CCC[C@H]1C(N)=O [Compound 62] | less than that of 64 | – | – | – | – | – |
| C[C@H]1OC(=O)N[C@@H]1C(=O)N[C@@H](Cc1cscn1)C(=O)N1CSC[C@H]1C(N)=O [Compound 63, 3-{N-[(4S,5R)-(5-Methyl-2-oxooxazolidine-4-yl)carbonyl]-3-(thiazol-4-yl)-L-alanyl}-(4R)-4-thiazolidinecarboxamide] | less than that of 64 | – | – | – | – | – |
| C[C@@H]1OC(=O)N[C@@H]1C(=O)N[C@@H](Cc1cscn1)C(=O)N1CCC[C@H]1C(N)=O [Compound 64, {[(4S,5S)-(5-Methyl-2-oxooxazolidine-4-yl)carbonyl]-3-(thiazol-4-yl)-L-alanyl}-L-prolinamide] | – | 14.3 min | 0.19 L/kg | 13 mL/min/kg | 13.5 min | BA [2]: 1.1%; fu: free fraction ratio in serum (Free fraction ratio): >99% |
| C[C@@H]1OC(=O)N[C@@H]1C(=O)N[C@@H](Cc1cscn1)C(=O)N1CSC[C@H]1C(N)=O [Compound 68, 3-{N-[(4S,5S)-(5-Methyl-2-oxooxazolidine-4-yl)carbonyl]-3-(thiazol-4-yl)-L-alanyl}-(4R)-4-thiazolidinecarboxamide] | – | 11 min | 0.16 L/kg | 14.2 mL/min/kg | 9.8 min | fu: free fraction ratio in serum (Free fraction ratio): >99% |
| C[C@@H]1OC(=O)N[C@@H]1C(=O)N[C@@H](Cc1cscn1)C(=O)N1CCC[C@H]1C#N [Compound 69, 1-{N-[(4S,5S)-(5-Methyl-2-oxooxazolidine-4-yl)carbonyl]-3-(thiazol-4-yl)-L-alanyl}-(2S)-2-cyanopyrrolidine] | – | 14.6 min | 0.25 L/kg | 17.4 mL/min/kg | 26.2 min | fu: free fraction ratio in serum (Free fraction ratio): >99% |
| C[C@@H]1OC(=O)N[C@@H]1C(=O)N[C@@H](Cc1cscn1)C(=O)N1CCC[C@H]1C [Compound 70, 1-{N-[(4S,5S)-(5-Methyl-2-oxooxazolidine-4-yl)carbonyl]-3-(thiazol-4-yl)-L-alanyl}-(2R)-2-methylpyrrolidine] | – | 19.1 min | 0.58 L/kg | 30.6 mL/min/kg | 21.6 min | BA [2]: 4.7%; fu: free fraction ratio in serum (Free fraction ratio): >99% |
| C[C@@H]1OC(=O)N[C@@H]1C(=O)N[C@@H](Cc1cncs1)C(=O)N1CCC[C@H]1C [Compound 71, 1-{N-[(4S,5S)-(5-Methyl-2-oxooxazolidine-4-yl)carbonyl]-3-(thiazol-5-yl)-L-alanyl}-(2R)-2-methylpyrrolidine] | less than that of 64 | – | – | – | – | – |
| C[C@@H]1OC(=O)N[C@@H]1C(=O)N[C@@H](Cc1c[nH]cn1)C(=O)N1CCC[C@H]1C [Compound 72, 1-{N-[(4S,5S)-(5-Methyl-2-oxooxazolidine-4-yl)carbonyl]-L-histidyl}-(2R)-2-methylpyrrolidine] | less than that of 64 | – | – | – | – | – |
| C[C@@H]1OC(=O)N[C@@H]1C(=O)N[C@@H](Cc1cscn1)C(=O)N1CCC[C@H]1C(=O)OCc1ccccc1 [Compound 74, {[(4S,5S)-5-Methyl-2-oxooxazolidine-4-carbonyl]-3-(thiazol-4-yl)-L-alanyl}-L-proline Benzyl Ester] | less than that of 64 | – | – | – | – | – |
| NC(=O)[C@@H]1CCCN1C(=O)[C@H](Cc1cnc[nH]1)NC(=O)[C@@H]1CCC(=O)N1 [TRH, L-pGlu–L-His–L-Pro-NH2, reference compound] | – | 3.7 min | 0.33 L/kg | 89.2 mL/min/kg | 3 min | rectal temperature compared with saline levels ([1]; 79 5 μmol/kg from 2 to 7 h, TRH 50 μmol/kg from 0 to 7 h): almost the same low rectal temperature profiles as the saline levels; rectal temperature ΔAUC0–7h = AUC0–7h(compounds) – AUC0–7h(saline) ([1]; reserpine-induced hypothermia mice, TRH 50 μmol/kg, 79 5 μmol/kg): –4.0 ± 3.3 °C·h; rectal temperature AUC0–7h ([1]; reserpine-induced hypothermia mice, TRH 50 μmol/kg, 79 5 μmol/kg, mean ± SD): 201.4 ± 3.3 °C·h; fall index ([3]; 10 mg/kg i.v. once, 30 min post-dose, mean ± SE, vehicle 2.06 ± 0.09): 1.05 ± 0.22; fall index ([3]; 30 mg/kg i.v. once, 30 min post-dose, mean ± SE, vehicle 2.06 ± 0.09): 0.87 ± 0.17; fall index ([3]; TRH 30, 100 and 300 mg/kg p.o. once daily for 7 days): no significant decrease; AUC(0-t) [4]: 68 ± 72 ng·h/mL; Cmax [4]: 50 ± 39 ng/mL; Tmax [4]: 45 ± 17.4 min; Ki (human TRH-R): 128 nM; t1/2 of degradation by the brain homogenate [5]: 7.9 min |
